The source made the active and inactive calls. The rule behind the calls is not given here.
What follows are compounds tested on HL-60 (assay: Induction of apoptosis in human HL60 cells assessed as early apoptotic cells at 0.3 uM after 6 hrs using Annexin-V-FITC/propidium iodide staining by flow cytometry (reference value: 6%)). Settings: not given.
Type: functional
Method in brief: (§1)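 HL-60 cells (1 × 10^6/ml) treated 6 h at varied concentrations; camptothecin 4 μM 6 h positive control. AnnexinV-FITC and propidium iodide staining per kit; FL-1 versus FL-2 flow cytometry with quadrant statistics for apoptotic and necrotic populations; representative of three experiments.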

Compound | Activity [%]
CCCCOC(=O)[C@@]1(C)C(=O)C(C#N)=C[C@]2(C)[C@H]3CC=C4[C@@H]5[C@@H](C)[C@H](C)CC[C@]5(C)CC[C@@]4(C)[C@]3(C)CC[C@@H]12 | 9

These compounds were tested on HeLa (assay: Cytotoxicity against human HeLa cells after 48 hrs by MTT assay). Settings: not given.
Type: functional, cell-based
Method in brief: (§2)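 HL-60 (2 × 10^4/200 μl) or HeLa (1 × 10^4/200 μl) in RPMI-1640/MEM, 10% FCS, 37 °C, 5% CO2; treated 0.1–50 μM for 48 h, DMSO vehicle <0.2%. MTT added final 3 h; formazan dissolved in DMSO, OD 570 nm (reference 620 nm). IC50 as 50% viability versus untreated control; three experiments, CV <10%.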

Compound | IC50 [µM]
CCCCOC(=O)[C@@]1(C)C(=O)C(C#N)=C[C@]2(C)[C@H]3CC=C4[C@@H]5[C@@H](C)[C@H](C)CC[C@]5(C)CC[C@@]4(C)[C@]3(C)CC[C@@H]12 | 7.9

Each compound was assayed on HL-60 (assay: Induction of apoptosis in human HL60 cells assessed as nuclear condensation and blebbing at 0.5 to 2 uM after 9 hrs Hoechst 33258 staining by fluorescence microscopy). Settings: not given.
Type: functional, cell-based
Method in brief: (§3)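 HL-60 cells (2 × 10^6/3 ml) treated 9 h, washed twice in PBS, fixed and stained with Hoechst 33258; nuclear morphology and apoptotic bodies examined by inverted fluorescence microscopy.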

Compound | Activity
CCCCOC(=O)[C@@]1(C)C(=O)C(C#N)=C[C@]2(C)[C@H]3CC=C4[C@@H]5[C@@H](C)[C@H](C)CC[C@]5(C)CC[C@@]4(C)[C@]3(C)CC[C@@H]12 | Active

Each compound was assayed on HL-60 (assay: Induction of apoptosis in human HL60 cells assessed as early apoptotic cells at 1 uM after 6 hrs using Annexin-V-FITC/propidium iodide staining by flow cytometry (reference value: 6%)). Settings: not given.
Type: functional
Method in brief: as §1

Compound | Activity [%]
CCCCOC(=O)[C@@]1(C)C(=O)C(C#N)=C[C@]2(C)[C@H]3CC=C4[C@@H]5[C@@H](C)[C@H](C)CC[C@]5(C)CC[C@@]4(C)[C@]3(C)CC[C@@H]12 | 10

The compounds below were run on HL-60 (assay: Induction of apoptosis in human HL60 cells assessed as late apoptotic cells at 2 uM after 6 hrs using Annexin-V-FITC/propidium iodide staining by flow cytometry (reference value: 1%)). Settings: not given.
Type: functional
Method in brief: as §1

Compound | Activity [%]
CCCCOC(=O)[C@@]1(C)C(=O)C(C#N)=C[C@]2(C)[C@H]3CC=C4[C@@H]5[C@@H](C)[C@H](C)CC[C@]5(C)CC[C@@]4(C)[C@]3(C)CC[C@@H]12 | 2

What follows are compounds tested on HL-60 (assay: Cell cycle arrest in human HL60 cells assessed as accumulation at sub-G1 phase at 4 uM after 18 hrs by flow cytometry relative to control). Settings: not given.
Type: functional
Method in brief: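 HL-60 cells at 1 × 10^6/ml exposed 18 h; camptothecin 4 μM for 6 h as positive control. Cells pelleted 160 × g 5 min, PBS-washed, fixed in cold 70% alcohol overnight at −20 °C, RNase (400 μg/ml) digested, PI-stained; flow cytometry, hypo-diploid (<2n DNA) sub-G0/G1 fraction scored as apoptotic.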

Compound | Activity [%]
CCCCOC(=O)[C@@]1(C)C(=O)C(C#N)=C[C@]2(C)[C@H]3CC=C4[C@@H]5[C@@H](C)[C@H](C)CC[C@]5(C)CC[C@@]4(C)[C@]3(C)CC[C@@H]12 | 76

The compounds below were run on HL-60 (assay: Induction of apoptosis in human HL60 cells assessed as loss of cell cytoplasmic volume at 2 uM after 9 hrs by scanning electron microscopy). Settings: not given.
Type: functional, cell-based
Method in brief: (§4)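 HL-60 seeded 2 × 10^5/ml in medium with 10% FCS, treated at 0.5 and 2 μM (DMSO stock; vehicle-only controls) for 9 h at 37 °C. Fixed 2.5% glutaraldehyde in 0.1 M phosphate pH 7.2 at 4 °C 1 h, post-fixed 1% OsO4 1 h, acetone-dehydrated, critical-point dried, gold-coated; surface ultrastructure by scanning electron microscopy.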

Compound | Activity
CCCCOC(=O)[C@@]1(C)C(=O)C(C#N)=C[C@]2(C)[C@H]3CC=C4[C@@H]5[C@@H](C)[C@H](C)CC[C@]5(C)CC[C@@]4(C)[C@]3(C)CC[C@@H]12 | Active

The compounds below were run on HL-60 (assay: Induction of apoptosis in human HL60 cells assessed as cell shrinkage and apoptotic body formation at 0.5 uM after 9 hrs by scanning electron microscopy). Settings: not given.
Type: functional, cell-based
Method in brief: as §4

Compound | Activity
CCCCOC(=O)[C@@]1(C)C(=O)C(C#N)=C[C@]2(C)[C@H]3CC=C4[C@@H]5[C@@H](C)[C@H](C)CC[C@]5(C)CC[C@@]4(C)[C@]3(C)CC[C@@H]12 | Active

The compounds below were run on HL-60 (assay: Induction of apoptosis in human HL60 cells assessed as smoothening of cell surface and blebbing of plasma membrane at 0.5 uM after 9 hrs by scanning electron microscopy). Settings: not given.
Type: functional, cell-based
Method in brief: as §4

Compound | Activity
CCCCOC(=O)[C@@]1(C)C(=O)C(C#N)=C[C@]2(C)[C@H]3CC=C4[C@@H]5[C@@H](C)[C@H](C)CC[C@]5(C)CC[C@@]4(C)[C@]3(C)CC[C@@H]12 | Active

These compounds were tested on HL-60 (assay: Induction of apoptosis in human HL60 cells assessed as apoptotic cells at 2 uM after 9 hrs by scanning electron microscopy). Settings: not given.
Type: functional, cell-based
Method in brief: as §4

Compound | Activity
CCCCOC(=O)[C@@]1(C)C(=O)C(C#N)=C[C@]2(C)[C@H]3CC=C4[C@@H]5[C@@H](C)[C@H](C)CC[C@]5(C)CC[C@@]4(C)[C@]3(C)CC[C@@H]12 | Active

The compounds below were run on HL-60 (assay: Induction of apoptosis in human HL60 cells assessed as increase in scattered apoptotic bodies formation at 0.5 uM after 9 hrs using Hoechst 33258 staining by fluorescence microscopy). Settings: not given.
Type: functional, cell-based
Method in brief: as §3

Compound | Activity
CCCCOC(=O)[C@@]1(C)C(=O)C(C#N)=C[C@]2(C)[C@H]3CC=C4[C@@H]5[C@@H](C)[C@H](C)CC[C@]5(C)CC[C@@]4(C)[C@]3(C)CC[C@@H]12 | Active

Each compound was assayed on HL-60 (assay: Induction of apoptosis in human HL60 cells assessed as early apoptotic cells at 4 uM after 6 hrs using Annexin-V-FITC/propidium iodide staining by flow cytometry (reference value: 6%)). Settings: not given.
Type: functional
Method in brief: as §1

Compound | Activity [%]
CCCCOC(=O)[C@@]1(C)C(=O)C(C#N)=C[C@]2(C)[C@H]3CC=C4[C@@H]5[C@@H](C)[C@H](C)CC[C@]5(C)CC[C@@]4(C)[C@]3(C)CC[C@@H]12 | 12

Each compound was assayed on HL-60 (assay: Induction of apoptosis in human HL60 cells assessed as late apoptotic cells at 0.3 uM after 6 hrs using Annexin-V-FITC/propidium iodide staining by flow cytometry (reference value: 1%)). Settings: not given.
Type: functional
Method in brief: as §1

Compound | Activity [%]
CCCCOC(=O)[C@@]1(C)C(=O)C(C#N)=C[C@]2(C)[C@H]3CC=C4[C@@H]5[C@@H](C)[C@H](C)CC[C@]5(C)CC[C@@]4(C)[C@]3(C)CC[C@@H]12 | 2

These compounds were tested on HL-60 (assay: Induction of apoptosis in human HL60 cells assessed as early apoptotic cells at 2 uM after 6 hrs using Annexin-V-FITC/propidium iodide staining by flow cytometry (reference value: 6%)). Settings: not given.
Type: functional
Method in brief: as §1

Compound | Activity [%]
CCCCOC(=O)[C@@]1(C)C(=O)C(C#N)=C[C@]2(C)[C@H]3CC=C4[C@@H]5[C@@H](C)[C@H](C)CC[C@]5(C)CC[C@@]4(C)[C@]3(C)CC[C@@H]12 | 11

What follows are compounds tested on HL-60 (assay: Induction of apoptosis in human HL60 cells assessed as late apoptotic cells at 4 uM after 6 hrs using Annexin-V-FITC/propidium iodide staining by flow cytometry (reference value: 1%)). Settings: not given.
Type: functional
Method in brief: as §1

Compound | Activity [%]
CCCCOC(=O)[C@@]1(C)C(=O)C(C#N)=C[C@]2(C)[C@H]3CC=C4[C@@H]5[C@@H](C)[C@H](C)CC[C@]5(C)CC[C@@]4(C)[C@]3(C)CC[C@@H]12 | 1

What follows are compounds tested on HL-60 (assay: Induction of apoptosis in human HL60 cells assessed as late apoptotic cells at 1 uM after 6 hrs using Annexin-V-FITC/propidium iodide staining by flow cytometry (reference value: 1%)). Settings: not given.
Type: functional
Method in brief: as §1

Compound | Activity [%]
CCCCOC(=O)[C@@]1(C)C(=O)C(C#N)=C[C@]2(C)[C@H]3CC=C4[C@@H]5[C@@H](C)[C@H](C)CC[C@]5(C)CC[C@@]4(C)[C@]3(C)CC[C@@H]12 | 1

These compounds were tested on HL-60 (assay: Cytotoxicity against human HL60 cells after 48 hrs by MTT assay). Settings: HL-60, 48 h.
Type: functional, cell-based
Method in brief: as §2

Compound | IC50 [µM]
CCCCOC(=O)[C@@]1(C)C(=O)C(C#N)=C[C@]2(C)[C@H]3CC=C4[C@@H]5[C@@H](C)[C@H](C)CC[C@]5(C)CC[C@@]4(C)[C@]3(C)CC[C@@H]12 | 0.42

— ChEMBL document CHEMBL1759852, “A comparative study of proapoptotic potential of cyano analogues of boswellic acid and 11-keto-boswellic acid” (Eur J Med Chem, 2011)
